Experimental data as given in PMC10962275 (Pharmacological research, 2024).
Converted amounts (≈) assume the structure as drawn. Like-named read-outs stand apart in the source and are kept apart here.

Experiments:
[1] = system: CAF19 cells; test: 3D co-culture spheroid assay, CAFs; type: cell-based; conditions: Homo sapiens, Pa03C, read-out: 3D CAF19 EC50 (mM)
In short: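 Pa03C (TdTomato-labelled) and CAF19 (EGFP-labelled) plated together at 1:4 in ultra-low-attachment plates to form spheroids. Treated on days 4, 8 and 12 with rising test compound levels in medium containing 5% serum and 3% growth-factor-reduced Matrigel. Fluorescence intensity read by high-content imaging on days 4, 8, 12 and 14. Mean ± SE, n > 3.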

[2] = Phase 1 metabolic stability, human liver S9; type: in vitro ADME; conditions: liver S9, pH 7.4
In short: (§1)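 Test compound (1 μM) dried under nitrogen, then mixed with human or mouse liver S9 or microsomes (20 mg/mL stock) in phosphate buffer pH 7.4 with 5 mM MgCl2. Reaction started with NADPH (4 mM stock), shaken at 400 rpm. Sampled at 0, 5, 10, 20, 40 and 60 min and quenched with ice-cold acetonitrile; analysed by HPLC.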

[3] = target: T1, Ref-1 (39–318/C138A) (Homo sapiens, UniProt P27695, C138A); test: WaterLOGSY NMR; type: binding; conditions: 20 μM Ref-1, 200 μM compound
In short: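 WaterLOGSY spectra acquired with 1.5 s mixing time, 128 scans, 10 ppm sweep width, 1.58 s acquisition time and 5 s relaxation delay. Data multiplied by an exponential function with 1 Hz line broadening before Fourier transformation.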

[4] = system: NFκB and HIF1α; test: Ref-1-regulated transcription factor driven luciferase activity; type: cell-based, human; conditions: Pa03C and NF90–8 cells, 24 h
[5] = Chemical stability in enabling vehicle PKT; type: physicochemical
[6] = Phase 1 metabolic stability, mouse liver S9; type: in vitro ADME; conditions: liver S9, pH 7.4
In short: as §1

[7] = target: Ref-1 (Homo sapiens, UniProt P27695); test: Redox EMSA; type: biochemical
[8] = system: HIF1α; test: HIF1α-driven luciferase reporter assay, NF90-8 cells, 1% hypoxia; type: cell-based; conditions: Homo sapiens, 24 h, read-out: HIF1α Luciferase 24 hr EC50±SE (μM)
In short: (§2)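 Pa03C and NF90–8 cells carrying a HIF1α-driven GFP-luciferase reporter, checked for induction by hypoxia. Seeded, then treated 24 h later with increasing test compound doses in 5% FBS medium for 24 h under 1% hypoxia. Luciferase measured by One-Glo, with parallel alamarBlue viability. Mean ± SEM, n > 2 biological repeats.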

[9] = system: NFκB; test: NFκB luciferase reporter assay; type: cell-based, human; conditions: for IC50: Homo sapiens, Pa03C, read-out: NFκB (IC50 mM)
In short: (§3)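 Pa03C and NF90–8 cells carrying an NFκB-driven GFP-luciferase reporter, checked for induction by TNF-α. Seeded, then treated 24 h later with increasing test compound doses in 5% FBS medium for 24 h. Luciferase measured by One-Glo, with parallel alamarBlue viability. Mean ± SEM, n > 2 biological repeats.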

[10] = system: Pa03C cells; test: 3D co-culture spheroid assay, tumor cells; type: cell-based; conditions: Homo sapiens; for EC50: read-out: 3D tumor(Pa03C) EC50 (mM); for IC50: read-out: cell killing effect in the 3D spheroid assay
[11] = system: NFκB; test: NFκB-driven luciferase reporter assay, NF90-8 cells; type: cell-based; conditions: Homo sapiens, 24 h, read-out: NFκB Luciferase 24 hr EC50±SE (μM)
In short: as §3

[12] = Phase 1 metabolic stability, human liver microsomes; type: in vitro ADME; conditions: pH 7.4
In short: as §1

[13] = system: HIF1α; test: HIF1α-driven luciferase reporter assay, Pa03C cells, 1% hypoxia; type: cell-based; conditions: Homo sapiens, 24 h, read-out: HIF1α Luciferase 24 hr EC50 ± SE (μM)
In short: as §2

[14] = Plasma stability, human plasma; type: in vitro ADME
In short: (§4)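 Human or mouse plasma pre-warmed to 37 °C and added to dried test compound (1 μM) held on a 37 °C heat block. Stopped with cold acetonitrile at 0, 5, 10, 20, 40 and 60 min. Processed samples reconstituted in acetonitrile and analysed by HPLC.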

[15] = Phase 1 metabolic stability, mouse liver microsomes; type: in vitro ADME; conditions: pH 7.4
In short: as §1

[16] = CaCO2 bidirectional permeability; type: in vitro ADME; conditions: human, Caco-2
[17] = In vivo PK in mouse; conditions: plasma; for clearance: iv; for AUC(0-inf) / Cmax / half-life: po, 25 mg/kg
[18] = system: NFκB; test: NFκB-driven luciferase reporter assay, Pa03C cells; type: cell-based; conditions: Homo sapiens, 24 h, read-out: NFκB Luciferase 24 hr EC50 ± SE (μM)
In short: as §3

[19] = Thermodynamic solubility; type: physicochemical; conditions: thermodynamic from solid; for solubility thermodynamic at 24 h: 37 °C; for solubility thermodynamic: phosphate buffer, pH 6.8, aqueous buffer
[20] = target: APE1 (Homo sapiens, UniProt P27695); test: Kinetic fluorescence based APE1 endonuclease; type: biochemical
In short: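 Recombinant APE1 at 0.07–0.1 nM, tuned before each run for a linear signal, cleaves a double-stranded oligo with a 6-FAM-labelled strand carrying a tetrahydrofuran AP-site mimic and a DABCYL-quenched complement. Read 495/530 over a 5 min kinetic read at 37 °C. A known repair inhibitor serves as reference, also at 20 μM.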

[21] = Plasma stability, mouse plasma; type: in vitro ADME
In short: as §4

[22] = system: Pa03C cells; test: NADP/NADPH assay; type: cell-based, human; conditions: 6 h
[23] = system: NF90–8 and Pa03C cells; test: Cell viability; type: cell-based, human; conditions: alamar blue, 24 h
[24] = preclinical models; cited from earlier work
[25] = Phase 2 metabolic stability, mouse liver S9; type: in vitro ADME
In short: (§5)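 Test compound (1 μM) dried under nitrogen, then incubated with human or mouse liver S9 in UGT reaction mix, shaken at 400 rpm. Stopped with ice-cold acetonitrile at 0, 5, 10, 20, 40 and 60 min. Temazepam internal standard added, then centrifuged; supernatant dried and reconstituted in acetonitrile for HPLC.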

[26] = system: NF90–8 cells; test: Mitochondrial plate-based assay; type: cell-based, human; conditions: APX2051 at 10 μM, APX3330 at 50 μM
In short: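 Biolog S-1 Mitoplates activated with Assay Mix for at least 60 min at 37 °C. NF90–8 cells treated 24 h, then collected, counted, resuspended in kit buffer and plated at 5 × 10^4 cells/well. Read kinetically at 590 nm every 5 min for 4 h at 37 °C. Mean ± SEM, n = 2; 2-way ANOVA.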

[27] = Phase 2 metabolic stability, human liver S9; type: in vitro ADME
In short: as §5

[28] = target: T1, Ref-1 (39–318/C138A); conditions: ref [25]; cited from earlier work
[29] = system: progressing solid tumors; conditions: phase I clinical trial, ref [34]–[36]; cited from earlier work
[30] = FaSSGF, fassgf or other biorelevant

Chain of APE1 (P27695 whole entry): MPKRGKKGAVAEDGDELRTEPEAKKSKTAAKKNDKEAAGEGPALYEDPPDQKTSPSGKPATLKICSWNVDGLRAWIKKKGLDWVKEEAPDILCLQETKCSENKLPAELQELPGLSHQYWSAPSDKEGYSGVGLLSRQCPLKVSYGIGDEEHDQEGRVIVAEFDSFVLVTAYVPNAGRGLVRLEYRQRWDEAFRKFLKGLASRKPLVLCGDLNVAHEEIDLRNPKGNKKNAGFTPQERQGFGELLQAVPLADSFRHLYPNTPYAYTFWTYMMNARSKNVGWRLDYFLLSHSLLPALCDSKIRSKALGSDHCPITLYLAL
T1 sequence (P27695 39-318 C138A): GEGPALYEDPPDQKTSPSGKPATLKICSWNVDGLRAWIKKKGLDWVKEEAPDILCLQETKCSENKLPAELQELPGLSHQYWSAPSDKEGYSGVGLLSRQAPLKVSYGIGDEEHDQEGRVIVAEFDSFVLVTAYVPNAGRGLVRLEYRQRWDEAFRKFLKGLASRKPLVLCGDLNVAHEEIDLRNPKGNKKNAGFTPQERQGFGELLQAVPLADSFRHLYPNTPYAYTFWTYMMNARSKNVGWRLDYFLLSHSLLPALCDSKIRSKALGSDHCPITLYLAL
Chain of Ref-1 (P27695 whole entry): as the sequence (P27695 whole entry) above

| Structure (SMILES) | EC50 [1] | CLint scaled at 1 µM [2] | peaks in waterLOGSY difference spectra [3] | CLint scaled at 1 µM [6] | EC50 [8] | IC50 [9] | EC50 [10] | CLint scaled at 1 µM [12] | half-life at 1 µM [14] | CLint scaled at 1 µM [15] | Papp A→B [16] | clearance [17] | AUC(0-inf) [17] | Cmax [17] | half-life [17] | solubility thermodynamic at 24 h [19, 30] | solubility thermodynamic at 24 h ([19]; FaSSIF) | solubility thermodynamic at 24 h ([19]; FeSSIF) | DNA Repair [20] | half-life at 1 µM [21] | other results |
| --- | --- | --- | --- | --- | --- | --- | --- | --- | --- | --- | --- | --- | --- | --- | --- | --- | --- | --- | --- | --- | --- |
| CCC/C(=C\C1=C(OC)C(=O)c2ccccc2C1=O)C(=O)N(CC)CC [APX2009, (E)‐N,N‐diethyl‐2‐[(3‐methoxy‐1,4‐dioxo‐1,4‐dihydronaphthalen‐2-yl)methylidene]pentanamide] | 0.0078 mM | 2.9 mL/min/kg | consistent with interactions with Ref-1 | 7.9 mL/min/kg | 14.3 ± 0.25 µM | 0.0051 mM | 0.0046 mM | 4.3 mL/min/kg | 2.72 h | 19.3 mL/min/kg | 33.7 ×10⁻⁶ cm/s | 0.683 mL/min | 113 ng·h/mL | 27 ng/mL | 1.8 h | 95 µg/mL (≈ 267 µM) | 198 µg/mL (≈ 557 µM) | 558 µg/mL (≈ 1570 µM) | Neg. | 0.567 h | reduction in both NFκB and HIF1α activity: fold lower doses compared to APX3330 [4]: 2 – 11 fold; chemical stability in PKT vehicle, stressed ([5]; 60 °C for 4 h): formation of significant amount of the hydroquinone (HQ) of APX2053; chemical stability in PKT vehicle ([5]; room temperature after four days): acceptable stability; IC50 [7]: < 1 µM; IC50 [10]: 4.3 µM; EC50 [11]: 5.1 ± 0.3 µM; EC50 [13]: 14.5 ± 1.06 µM; efflux ratio [16]: 0.75; EC50 [18]: 18.8 ± 1.35 µM; solubility thermodynamic [19]: 94 µg/mL (≈ 264 µM) |
| CCC/C(=C\C1=C(O)C(=O)c2ccccc2C1=O)C(=O)N(CC)CC [APX2053, (E)-N,N-diethyl-2-((3-hydroxy-1,4-dioxo-1,4-dihydronaphthalen-2-yl)methylene)pentanamide] | 0.0143 mM | 1.9 mL/min/kg | consistent with interactions with Ref-1 | 34.6 mL/min/kg |  |  | 0.0161 mM | 2.3 mL/min/kg | 0.417 h | 19 mL/min/kg | 39.7 ×10⁻⁶ cm/s | 0.0217 mL/min | 25400 ng·h/mL | 5700 ng/mL | 2.1 h | 760 µg/mL (≈ 2230 µM) | 1010 µg/mL (≈ 2960 µM) | 1200 µg/mL (≈ 3510 µM) | Slight. Inhib. | 2.2 h | NADPH levels (ratio of NADPH/NADPt) [22]: does not show reduced NADPH levels; NFκB activity ([9]; NF90–8 and Pa03C, any of the doses tested): do not decrease; blocking Ref-1 activated TF activity (for NFκB) ([9]; tested up to 40 μM): ineffective; cell viability of reporter cells [23]: do not decrease the NFκB activity or affect cell viability; IC50 [10]: 16 µM; efflux ratio [16]: 1 |
| CCCCCCCCC/C(=C\C1=C(C)C(=O)C(OC)=C(OC)C1=O)C(=O)O [APX3330, reference compound] | > 0.02 mM | 4.4 mL/min/kg |  | 14.2 mL/min/kg | 55.1 ± 0.44 µM | 0.0393 mM | > 0.02 mM | 31.8 mL/min/kg | 8.48 h | 67.4 mL/min/kg | 5.2 ×10⁻⁶ cm/s | 0.00833 mL/min | 77900 ng·h/mL | 8820 ng/mL | 3.8 h | 1 µg/mL (≈ 2.64 µM) | 671 µg/mL (≈ 1770 µM) | 448 µg/mL (≈ 1180 µM) | Neg. | 1.57 h | potency in cell-based proliferation assays [24]: 50 to 75 µM; CLint scaled at 1 µM [25]: 21.6 mL/min/kg; inhibition of mitochondrial function [26]: minimal effects; CLint scaled at 1 µM [27]: 5.6 mL/min/kg; EC50 [11]: 33.7 ± 2.81 µM; EC50 [13]: 60.2 ± 4.13 µM; peaks in waterLOGSY difference spectra [28]: consistent with interactions with Ref-1; EC50 [18]: 54.5 ± 1.97 µM; solubility thermodynamic [19]: 496 µg/mL (≈ 1310 µM); response rate [29]: 32% |
| CC(=O)Nc1sc2c(c1-c1nc3ccccc3s1)CCN(C(C)C)C2 [ARi3, reference compound] |  |  |  |  |  |  |  |  |  |  |  |  |  |  |  |  |  |  |  |  | decrease of Ref-1 endonuclease activity ([20]; 20 μM, positive control): 63% |
